{"source": "paper PMC11436873", "about": "(Nature Communications, 2024)", "key": {"[1]": {"assay": "kinetic aqueous solubility"}, "HCT-8 cells": {"test_system": "HCT-8 cells", "assay": "host cell cytotoxicity, CellTiter AQueous", "type": "cell-based, human", "procedure,_shortened": "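HCT-8 cells are grown in RPMI 1640 with 10% heat-inactivated FBS and penicillin/streptomycin at 37 °C, 5% CO2, used at passages 9–39. Confluent (>95%) monolayers get varying compound concentrations for 48 h. MTS reduction is read at 490 nm, blanked against trypsinised wells, and expressed as % viability versus DMSO. TC50 is curve-fitted; the selectivity index is the […].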"}, "C. parvum [2]": {"test_system": "C. parvum", "assay": "NOD SCID gamma mouse model of cryptosporidiosis, fecal parasite shedding by qPCR", "type": "in vivo", "settings": "NSG mice", "procedure,_shortened": "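Male NSG mice aged 4–5 weeks are infected with C. parvum oocysts. Oral gavage starts 7 (or 14) days post-infection and runs 7 days. Dosing stock in DMSO is diluted into 1% HPMC (5% DMSO final, 100 μL per dose), with a paromomycin control. Fecal shedding per mg feces is measured by qPCR at treatment start, at treatment end and one week later. n = 4 mice per group, mean and SEM.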"}, "hERG potassium channel": {"target": "hERG potassium channel (Homo sapiens, UniProt Q12809)", "sequence (Q12809 whole entry)": "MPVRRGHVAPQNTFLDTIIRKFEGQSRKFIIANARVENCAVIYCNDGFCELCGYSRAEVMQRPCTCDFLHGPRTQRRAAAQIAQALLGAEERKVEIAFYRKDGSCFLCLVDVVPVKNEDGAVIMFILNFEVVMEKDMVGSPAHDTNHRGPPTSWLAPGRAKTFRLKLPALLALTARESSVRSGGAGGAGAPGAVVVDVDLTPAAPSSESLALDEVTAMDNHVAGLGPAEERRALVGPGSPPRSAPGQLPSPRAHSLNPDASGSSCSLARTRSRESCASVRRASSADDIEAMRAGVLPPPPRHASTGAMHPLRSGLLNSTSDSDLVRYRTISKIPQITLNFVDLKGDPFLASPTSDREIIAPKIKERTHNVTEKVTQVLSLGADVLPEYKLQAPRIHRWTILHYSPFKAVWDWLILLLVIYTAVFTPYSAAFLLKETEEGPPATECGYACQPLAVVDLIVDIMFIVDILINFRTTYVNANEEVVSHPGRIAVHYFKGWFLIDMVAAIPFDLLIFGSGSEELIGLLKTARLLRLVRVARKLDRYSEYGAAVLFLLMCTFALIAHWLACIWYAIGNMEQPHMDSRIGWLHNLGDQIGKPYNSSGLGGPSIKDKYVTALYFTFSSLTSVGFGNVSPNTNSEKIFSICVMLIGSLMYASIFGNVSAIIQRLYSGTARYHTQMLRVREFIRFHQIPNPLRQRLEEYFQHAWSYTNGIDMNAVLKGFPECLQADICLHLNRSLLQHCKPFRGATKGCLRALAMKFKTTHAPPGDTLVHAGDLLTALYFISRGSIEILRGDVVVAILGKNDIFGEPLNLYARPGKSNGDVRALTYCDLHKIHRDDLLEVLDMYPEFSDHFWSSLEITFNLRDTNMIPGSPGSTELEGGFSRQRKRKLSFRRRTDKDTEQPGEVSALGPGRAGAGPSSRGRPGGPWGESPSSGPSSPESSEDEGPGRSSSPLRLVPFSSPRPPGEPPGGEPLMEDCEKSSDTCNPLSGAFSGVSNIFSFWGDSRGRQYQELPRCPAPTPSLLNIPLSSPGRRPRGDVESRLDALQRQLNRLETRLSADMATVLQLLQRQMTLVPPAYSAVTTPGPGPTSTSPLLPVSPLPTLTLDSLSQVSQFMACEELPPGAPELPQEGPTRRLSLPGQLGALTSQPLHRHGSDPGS", "assay": "hERG [3H]-dofetilide competitive binding", "settings": "probe [3H]-dofetilide"}, "C. hominis Tu502 strain": {"test_system": "C. hominis Tu502 strain", "assay": "C. hominis growth in HCT-8 cells, same method", "type": "cell-based", "settings": "Cryptosporidium hominis, HCT-8, read-out: C. hominis EC50", "procedure,_shortened": "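TU502 oocysts, used within 1 month, excysted with 10 mM HCl (10 min, 37 °C) and then 2 mM sodium taurocholate in PBS (10 min, 16 °C). Material from 5500 oocysts/well was added to >95% confluent HCT-8 monolayers (passages 9–39, 37 °C, 5% CO2). Compound went in 3 h post-infection, with nitazoxanide as control. At 48 h, cells were fixed with paraformaldehyde and stained with fluorescein-Vicia villosa lectin plus Hoechst.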"}, "47 human targets": {"test_system": "47 human targets", "assay": "Eurofins SafetyScan47 panel, whole panel", "settings": "dose-response up to 30 μM"}, "C. parvum [3]": {"test_system": "C. parvum", "assay": "Cryptosporidium rate-of-action assay in HCT-8 cells", "type": "cell-based, Cryptosporidium parvum", "settings": "for parasite elimination in rate-of-action assay: nitazoxanide at EC90, highest tolerated concentration", "procedure,_shortened": "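HCT-8 monolayers (>90% confluent) are infected with C. parvum sporozoites excysted with 10 mM HCl and then 2 mM taurocholate. […] Cells are fixed, stained with V. villosa lectin and Hoechst, and counted by epifluorescence. Counts are normalised to host nuclei and DMSO wells, then fitted to one-phase exponential decay. Four wells per condition.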"}, "[4]": {"assay": "NSG mouse weights and tolerability during efficacy testing", "type": "in vivo, Mus musculus (NOD SCID gamma mice)", "settings": "50 mpk twice daily, 7 days"}, "Cryptosporidium": {"test_system": "Cryptosporidium", "settings": "cited from earlier work"}, "[5]": {"test_system": "C. parvum CpPDE1 Val900Ala", "assay": "HCT-8 cell growth assay, CRISPR CpPDE1 Val900Ala mutant parasite", "type": "cell-based", "settings": "Cryptosporidium parvum, HCT-8, read-out: EC50, CpPDE1 V900A, HCT-8 cell growth assay"}, "human PDE-V": {"test_system": "human PDE-V", "settings": "read-out: IC50 for human PDE-V; cited from earlier work"}}, "data": [{"smiles": "COc1ccc(CNc2nc(-c3ccc(C(=O)O)cc3)nc3c2c2ccccc2n3C)cc1Cl", "note": "[PDEi4]", "values": [{"measurement": "solubility kinetic at 2 h", "setting": "[1]; PBS, pH 7.4, aqueous buffer, kinetic from dmso stock", "value": 21, "unit": "µM"}, {"measurement": "selectivity index", "setting": "HCT-8 cells; HCT-8 TC50 vs C. parvum EC50", "value": 100}, {"measurement": "efficacy, 7-day dosing", "setting": "C. parvum [2]; 50 mpk twice daily oral", "value": "no significant effect"}]}, {"smiles": "CCc1nn(C)c2nc(-c3ccc(C(=O)O)cc3)nc(NCc3ccc(F)cc3)c12", "note": "[PDEi5, 4-(3-ethyl-4-((4-fluorobenzyl)amino)-1-methyl-1H-pyrazolo[3,4-d]pyrimidin-6-yl)benzoic acid]", "values": [{"measurement": "inhibition at 10 µM", "setting": "hERG potassium channel", "value": -14.7, "unit": "%"}, {"measurement": "solubility kinetic", "setting": "[1]; aqueous solution, pH 7.4", "value": 200, "unit": "µM"}, {"measurement": "EC50", "setting": "C. hominis Tu502 strain", "value": 4.7, "unit": "µM"}, {"measurement": "toxicity to the HCT-8 cell line", "setting": "HCT-8 cells; 100 μM, highest concentration tested", "value": "non-toxic"}, {"measurement": "SafetyScan47 EC50/IC50 for 45 of 47 targets", "setting": "47 human targets", "value": "> 30", "unit": "µM"}, {"measurement": "time required for 99.9% parasite reduction", "setting": "C. parvum [3]; in the absence of host immune help", "value": "~ 107 h"}, {"measurement": "reduction of parasite shedding after 7 days of treatment", "setting": "C. parvum [2]; 50 mpk twice daily oral", "value": "~ 99%"}, {"measurement": "relapse after treatment", "setting": "C. parvum [2]; after 7-day dosing", "value": "infection relapsed within a week of stopping treatment"}, {"measurement": "fall of mean mouse weight in the final days of treatment", "setting": "[4]", "value": "~ 5%"}]}, {"smiles": "CC(=O)Oc1ccccc1C(=O)Nc1ncc([N+](=O)[O-])s1", "note": "[nitazoxanide]", "values": [{"measurement": "effectiveness in AIDS patients", "setting": "Cryptosporidium", "value": "equivalent to a placebo"}, {"measurement": "effectiveness in children", "setting": "Cryptosporidium", "value": "~ 56%"}, {"measurement": "parasite elimination in rate-of-action assay", "setting": "C. parvum [3]", "value": "no nitazoxanide-dependent parasite elimination occurred"}, {"measurement": "parasite elimination in rate-of-action assay", "setting": "C. parvum [3]; listed as NTZ", "value": "No exponential decay curve could be fit"}]}, {"smiles": "CCCc1nn(C)c2c(=O)[nH]c(-c3cc(S(=O)(=O)N4CCN(C)CC4)ccc3OCC)nc12", "note": "[sildenafil]", "values": [{"measurement": "EC50", "setting": "[5]", "value": 14, "unit": "µM"}, {"measurement": "IC50", "setting": "human PDE-V", "value": 0.0035, "unit": "µM"}]}]}
